Results taken from ChEMBL document CHEMBL1121449, “Synthesis and antineoplastic activity of hydroquinone dialdehydes” (J Med Chem, 1980).
pIC50: −log10 of the molar value. “And” between values parts separate entries of the source, which are not always exact repeats. Equal entries are not always repeated.

What was measured:
[1] = tested on: Mus musculus; assay: Tested for Mice bearing […] 755 surviving at least 50 days out of 5 animal treated at dose of 20 mg/kg; assay type: functional
In short: (§1)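 Female AKD2F1 mice, adenocarcinoma 755, 0.1 mL of 10^7 cells/mL given ip. Vehicle 0.9% NaCl/5% ethanol/Tween 80, serially diluted with saline. Dosed ip at 0.5 mL once daily for 6 consecutive days starting 24 h post-implant; saline controls. T/C is the mean survival of non-50-day survivors as % of controls. Survivors are those alive ≥50 days.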

[2] = tested on: Mus musculus; assay: Tested for mean survival time of Mice bearing Ehrlich carcinoma not surviving 50 days as a percentage at dose of 10 mg/kg; assay type: functional
In short: (§2)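 Female CD-1 mice, Ehrlich ascites carcinoma, 0.1 mL of 10^7 cells/mL given ip. Drug in 0.9% NaCl with 5% ethanol and trace Tween 80, serially diluted with saline. Dosed ip at 0.5 mL once daily for 6 days from 24 h post-implant; saline controls. T/C is the mean survival of treated mice dying before 50 days as % of controls. Survivors are those alive ≥50 days.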

[3] = tested on: Mus musculus; assay: Tested for change in body weight of Mice bearing […] 755 from onset to termination at dose of 10 mg/kg; assay type: functional
In short: (§3)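 Adenocarcinoma 755 implanted ip (0.1 mL of 10^7 cells/mL) in female AKD2F1 mice. Daily ip dosing for 6 days beginning 24 h after implantation, vehicle 0.9% NaCl/5% ethanol/Tween 80, lower doses by saline dilution. Control mice received saline. Weight difference between day 0 and day 7 taken as % change and used as a toxicity measure.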

[4] = tested on: Mus musculus; assay: Tested for Mice bearing Ehrlich carcinoma surviving at least 50 days out of 10 animal treated at dose of 20 mg/kg; assay type: functional; in short: as §2
[5] = tested on: Mus musculus; assay: Tested for mean survival time of Mice bearing Ehrlich carcinoma not surviving 50 days as a percentage at dose of 20 mg/kg; assay type: functional; in short: as §2
[6] = tested on: Mus musculus; assay: Tested for change in body weight from onset to termination at dose of 20 mg/kg; assay type: functional
In short: (§4)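 Female CD-1 mice inoculated ip with 0.1 mL of 10^7 Sarcoma 180 ascites cells/mL. Drug in 0.9% NaCl with 5% ethanol and Tween 80, serially diluted in saline, given ip once daily for 6 days starting 24 h after implantation. Dose based on mean starting weight. Controls received saline. Weight change recorded from day 0 to day 7, as % change.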

[7] = tested on: Mus musculus; assay: Tested for Mice bearing […] 755 surviving at least 50 days out of 5 animal treated at dose of 5 mg/kg; assay type: functional; in short: as §1
[8] = tested on: Mus musculus; assay: Tested for mean survival time of Mice bearing […] 755 not surviving 50 days as a percentage at dose of 5 mg/kg; assay type: functional; in short: as §1
[9] = tested on: Mus musculus; assay: Tested for change in body weight of Mice bearing Ehrlich carcinoma from onset to termination at dose of 5 mg/kg; assay type: functional
In short: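 Female CD-1 mice given ip implants of Ehrlich carcinoma (0.1 mL of 10^7 cells/mL). Drug in saline containing 5% ethanol and Tween 80, injected ip once daily for 6 consecutive days from 24 h post-implant. Controls received 0.9% NaCl. % body weight change measured between tumor implantation (day 0) and day 7.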

[10] = tested on: Mus musculus; assay: Tested for mean survival time treated animal not surviving 50 days as a percentage at dose of 20 mg/kg; assay type: functional
In short: (§5)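 Female CD-1 mice, Sarcoma 180 ascites, 0.1 mL of 10^7 cells/mL given ip. Drug in 0.9% NaCl, 5% ethanol, Tween 80, serially diluted with saline. Dosed ip at 0.5 mL daily for 6 days from 24 h post-implant; daily dose based on starting mean weight. T/C is the mean survival of treated mice dying before 50 days vs controls. Survivors are those alive ≥50 days out of those treated.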

[11] = tested on: Mus musculus; assay: Tested for number of animal surviving at least 50 days out of 10 animal treated at dose of 15 mg/kg; assay type: functional; in short: as §5
[12] = tested on: Mus musculus; assay: Tested for change in body weight from onset to termination at dose of 15 mg/kg; assay type: functional; in short: as §4
[13] = tested on: Mus musculus; assay: Tested for mean survival time of Mice bearing […] 755 not surviving 50 days as a percentage at dose of 20 mg/kg; assay type: functional; in short: as §1
[14] = tested on: Mus musculus; assay: Tested for number of animal surviving at least 50 days out of 10 animal treated at dose of 2.5 mg/kg; assay type: functional; in short: as §5
[15] = tested on: Mus musculus; assay: Tested for change in body weight from onset to termination at dose of 1.25 mg/kg; assay type: functional; in short: as §4
[16] = tested on: Mus musculus; assay: Tested for mean survival time treated animal not surviving 50 days as a percentage at dose of 10 mg/kg; assay type: functional; in short: as §5
[17] = tested on: Mus musculus; assay: Tested for number of animal surviving at least 50 days out of 5 animal treated at dose of 5 mg/kg
[18] = tested on: Mus musculus; assay: Tested for number of animal surviving at least 50 days out of 10 animal treated at dose of 20 mg/kg; assay type: functional; in short: as §5
[19] = tested on: Mus musculus; assay: Tested for Mice bearing Ehrlich carcinoma surviving at least 50 days out of 10 animal treated at dose of 10 mg/kg; assay type: functional; in short: as §2
[20] = tested on: Mus musculus; assay: Tested for Mice bearing […] 755 surviving at least 50 days out of 5 animal treated at dose of 10 mg/kg; assay type: functional; in short: as §1
[21] = tested on: Mus musculus; assay: Tested for change in body weight from onset to termination at dose of 2.5 mg/kg; assay type: functional; in short: as §4
[22] = tested on: Mus musculus; assay: Tested for mean survival time of Mice bearing Ehrlich carcinoma not surviving 50 days as a percentage at dose of 5 mg/kg; assay type: functional; in short: as §2
[23] = tested on: Mus musculus; assay: Tested for change in body weight of Mice bearing […] 755 from onset to termination at dose of 5 mg/kg; assay type: functional; in short: as §3
[24] = tested on: Mus musculus; assay: Tested for mean survival time treated animal not surviving 50 days as a percentage at dose of 5 mg/kg; assay type: functional; in short: as §5
[25] = tested on: Mus musculus; assay: Tested for mean survival time of Mice bearing […] 755 not surviving 50 days as a percentage at dose of 10 mg/kg; assay type: functional; in short: as §1
[26] = tested on: Mus musculus; assay: Tested for number of animal surviving at least 50 days out of 25 animal treated at dose of 15 mg/kg
[27] = tested on: Mus musculus; assay: Tested for change in body weight from onset to termination at dose of 5 mg/kg; assay type: functional; in short: as §4
[28] = tested on: Mus musculus; assay: (§6) Tested for change in body weight from onset to termination at dose of 10 mg/kg; assay type: functional
In short: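 Tumor-bearing mice were dosed ip once daily for 6 consecutive days from 24 h after ip tumor implantation; saline controls. Each group was weighed on day 7, the day after the last injection, and the change from the implantation day (day 0) was expressed as % body-weight change, used as a toxicity measure.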

[29] = tested on: Mus musculus; assay: Tested for change in body weight of Mice bearing […] 755 from onset to termination at dose of 20 mg/kg; assay type: functional; in short: as §3
[30] = tested on: Mus musculus; assay: Tested for mean survival time treated animal not surviving 50 days as a percentage at dose of 1.25 mg/kg; assay type: functional; in short: as §5
[31] = Tested for inhibition of growth of sarcoma 180 cells in culture; assay type: functional, cell-based; details: Mus musculus
In short: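 Sarcoma 180 cells in suspension in Fischer's medium with 10% horse serum and penicillin/streptomycin, seeded at 10^4 cells/mL. Drug added from 10× stocks in 10% Me2SO/PBS, final 1–100 μM. Control cultures contained 1% Me2SO. Triplicate Coulter counts at 24, 48 and 72 h. IC50 read from a plot of inhibition of cell-number increase at 72 h versus concentration.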

[32] = tested on: Mus musculus; assay: Tested for Mice bearing Ehrlich carcinoma surviving at least 50 days out of 10 animal treated at dose of 5 mg/kg; assay type: functional; in short: as §2
[33] = tested on: Mus musculus; assay: Tested for mean survival time treated animal not surviving 50 days as a percentage at dose of 15 mg/kg; assay type: functional; in short: as §5
[34] = tested on: Mus musculus; assay: Tested for mean survival time treated animal not surviving 50 days as a percentage at dose of 2.5 mg/kg; assay type: functional; in short: as §5
[35] = tested on: Mus musculus; assay: Tested for number of animal surviving at least 50 days out of 10 animals treated at dose of 20 mg/kg; assay type: functional; in short: as §5
[36] = tested on: Mus musculus; assay: as §6; assay type: functional; in short: as §4; remark: listed apart in the source
[37] = tested on: Mus musculus; assay: Tested for number of animal surviving at least 50 days out of 30 animals treated at dose of 5 mg/kg; assay type: functional; in short: as §5
[38] = tested on: Mus musculus; assay: Tested for number of animal surviving at least 50 days out of 30 animals treated at dose of 10 mg/kg; assay type: functional; in short: as §5
[39] = tested on: Mus musculus; assay: Tested for number of animal surviving at least 50 days out of 10 animals treated at dose of 2.5 mg/kg; assay type: functional; in short: as §5
[40] = tested on: Mus musculus; assay: Tested for number of animal surviving at least 50 days out of 15 animals treated at dose of 15 mg/kg; assay type: functional; in short: as §5
[41] = tested on: Mus musculus; assay: Tested for number of animal surviving at least 50 days out of 5 animal treated at dose of 30 mg/kg; assay type: functional; in short: as §5
[42] = tested on: Mus musculus; assay: Tested for mean survival time treated animal not surviving 50 days as a percentage at dose of 30 mg/kg; assay type: functional; in short: as §5
[43] = tested on: Mus musculus; assay: Tested for number of animal surviving at least 50 days out of 5 animal treated at dose of 10 mg/kg; assay type: functional; in short: as §5
[44] = tested on: Mus musculus; assay: Tested for number of animal surviving at least 50 days out of 5 animal treated at dose of 20 mg/kg; assay type: functional; in short: as §5
[45] = tested on: Mus musculus; assay: Tested for change in body weight from onset to termination at dose of 30 mg/kg; assay type: functional; in short: as §4
[46] = tested on: Mus musculus; assay: Tested for number of animal surviving at least 50 days out of 10 animal treated at dose of 5 mg/kg; assay type: functional; in short: as §5
[47] = tested on: Mus musculus; assay: Tested for number of animal surviving at least 50 days out of 10 animal treated at dose of mg/kg; assay type: functional; in short: as §5

Row | Compound | Survivors [1] | Activity [2] [%] | Activity [3] [%] | Survivors [4] | Activity [5] [%] | Activity [6] [%] | Survivors [7] | Activity [8] [%] | Activity [9] [%] | Activity [10] [%] | Activity [13] [%] | Activity [16] [%] | Survivors [20] | Activity [22] [%] | Activity [23] [%] | Activity [24] [%] | Activity [27] [%] | Activity [29] [%] | pIC50 [31] | Survivors [32] | further results
1 | CCCc1c(O)c(C=O)c(C=O)c(O)c1CCC | 3 | 202 | -15 | 1 | 166 | -3 | 4 | 16 | 5 | 150 | 35 | 178 | 4 | 154 | -16 | 205 | 9 | -15 | 4.54 | 0 | Survivors [11]: 0; Activity [12]: 2%; Survivors [14]: 0; Activity [15]: 10%; Survivors [17]: 4; Survivors [18]: 0; Survivors [19]: 4; Activity [21]: 9%; Activity [25]: 22%; Survivors [26]: 2; Activity [28]: -1%; Activity [30]: 88%; Activity [33]: 171%; Mean survival time, treated vs control (T/C) [34]: 138%
2 | Cc1c(C)c(O)c(C=O)c(C=O)c1O | 2 | 125 | -13 | 3 | 127 | -4 | 4 | 27 | 21 | 91 | 138 | 195 | 5 | 120 | -2 | 182 | 6 | -11 | 4.59 | 0 | Survivors [35]: 0; Activity [36]: 1%; Activity [12]: -3%; Survivors [37]: 3; Survivors [19]: 2; Activity [21]: 23%; Survivors [38]: 3; Survivors [39]: 0; Activity [33]: 148%; Mean survival time, treated vs control (T/C) [34]: 128%; Survivors [40]: 0
3 | Cc1c(C)c(O)c(C=O)c(C)c1O |  |  |  |  |  | 25 |  |  |  | 84 |  | 94 |  |  |  |  |  |  | 4.57 |  | Survivors [41]: 0; Activity [42]: 89%; Survivors [43]: 0; Activity [36]: 25%; Survivors [44]: 0; Activity [45]: 17%
4 | CC(=O)Oc1c(C)c(C)c(OC(C)=O)c2c1C(OC(C)=O)OC2OC(C)=O (centres undefined) | 1 | 195 | -15 | 3 | 222 |  | 3 | 59 | 4 | 109 | 38 | 149 | 4 | 168 | -7 | 109 | 5 | -14 | > 4.60 | 2 | Survivors [46]: 0; Activity ([36]; 10 mg/kg): -6% and -4%; Survivors [18]: 0; Survivors [47]: 0; Activity [25]: 16%
